From ChEMBL document CHEMBL3124817, “Design and synthesis of thiazole derivatives as potent FabH inhibitors with antibacterial activity” (Eur J Med Chem, 2014)
Converted amounts (≈) assume the structure as drawn.

Assays:
[1] = Cytotoxicity against human macrophages after 24 hrs by MTT assay; assay type: cell-based, Macrophage
Procedure, shortened: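 Human macrophages in DMEM with 10% FBS and antimycotic, 1.8×10^4 cells/well. Compounds at 160, 40, 10, 2.5, 0.25 μg/mL in 10% DMSO, 24 h at 37 °C under 5% CO₂. Then MTT for 4 h, formazan dissolved in DMSO, absorbance difference 570/630 nm as viability. CC50 by curve fitting; untreated cells as negative control.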

[2] = Inhibition of Escherichia coli N-terminal His-tagged FabH expressed in Escherichia coli BL21(DE3) using holo-acyl carrier protein as substrate preincubated for 1 min followed by acetyl-CoA addition measured after 25 mins by liquid scintillation counting analysis
Procedure, shortened: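 His-tagged FabH purified by Ni–NTA. Reaction: 1 nM FabH, […], 20 mM sodium phosphate pH 7.0, 0.5 mM DTT, 0.25 mM MgCl₂, 1 min preincubation. Started with 25 μM acetyl-CoA plus 0.75 μCi [³H]acetyl-CoA for 25 min. Stopped with cold TCA, protein pellet counted by liquid scintillation. Inhibitors from DMSO stock, final DMSO ≤2%; IC50 determined.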

Staphylococcus aureus = test: Antibacterial activity against Staphylococcus aureus ATCC 6538 after 24 hrs by MTT assay; assay type: functional; conditions: ATCC 6538, 24 h
Procedure, shortened: (§1)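 Broth microdilution in sterile liquid MH medium; compounds from 1 mg/mL DMSO stock, serially diluted. Inoculum about 10^5 cfu/mL, 37 °C for 24 h. MIC read visually, then MTT (2 mg/mL in PBS pH 7.4) added for 4–5 h at room temperature. Dye extracted with acidified isopropanol for 12 h, OD at 550 nm.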

Bacillus spizizenii = test: Antibacterial activity against Bacillus subtilis ATCC 6633 after 24 hrs by MTT assay; assay type: functional; conditions: ATCC 6633, 24 h; procedure, shortened: as §1
Pseudomonas aeruginosa = test: Antibacterial activity against Pseudomonas aeruginosa ATCC 13525 after 24 hrs by MTT assay; assay type: functional; conditions: ATCC 13525, 24 h; procedure, shortened: as §1
Escherichia coli = test: Antibacterial activity against Escherichia coli ATCC 35218 after 24 hrs by MTT assay; assay type: functional; conditions: ATCC 35218, 24 h; procedure, shortened: as §1

Row | SMILES | IC50 [2] | pIC50 [2] | MIC (Staphylococcus aureus) | MIC (Bacillus spizizenii) | MIC (Pseudomonas aeruginosa) | MIC (Escherichia coli) | CC50 at 24 h [1]
1 | O=C(Cc1cccc(Br)c1)Nc1nc(-c2ccccc2)cs1 | 26.9 µM | 4.57 | – | – | – | – | 257 µM
2 | COc1cccc(CC(=O)Nc2nc(-c3ccccc3)cs2)c1 | – | – | – | – | 25 µg/mL (≈ 77.1 µM) | – | –
3 | O=C(Nc1nc(-c2ccc(Br)cc2)cs1)c1ccccc1 | > 100 µM | – | – | – | – | – | –
4 | O=C(Cc1cccc(Br)c1)Nc1nc(-c2ccc(Br)cc2)cs1 | 5.8 µM | 5.01 | – | 1.56 µg/mL (≈ 3.45 µM) | 3.13 µg/mL (≈ 6.92 µM) | 1.56 µg/mL (≈ 3.45 µM) | 220 µM
5 | CCOc1cccc(CC(=O)Nc2nc(-c3ccc(Br)cc3)cs2)c1 | – | – | > 100 µg/mL | 50 µg/mL (≈ 120 µM) | 25 µg/mL (≈ 59.9 µM) | 50 µg/mL (≈ 120 µM) | –
6 | O=C(Cc1ccc(Br)cc1)Nc1nc(-c2ccc(Br)cc2)cs1 | 48.1 µM | 4.32 | – | – | – | – | 315 µM
7 | O=C(Nc1nc(-c2ccccc2)cs1)c1ccccc1 | > 100 µM | – | – | – | – | – | –
8 | CC1(C)S[C@@H]2[C@H](NC(=O)Cc3ccccc3)C(=O)N2[C@H]1C(=O)O [PENICILLIN G] | 4.9 µM | – | – | – | – | – | 229 µM
9 | O=C(Cc1ccc(Cl)cc1)Nc1nc(-c2ccc(Br)cc2)cs1 | 34.7 µM | 4.46 | – | – | – | – | 286 µM

Continued, in another order:

Row | IC50 [2] | pIC50 [2] | MIC (Staphylococcus aureus) | MIC (Bacillus spizizenii) | MIC (Pseudomonas aeruginosa) | MIC (Escherichia coli) | SMILES | CC50 at 24 h [1]
10 | 6.6 µM | 5.25 | 3.13 µg/mL (≈ 7.76 µM) | 6.25 µg/mL (≈ 15.5 µM) | 3.13 µg/mL (≈ 7.76 µM) | 12.5 µg/mL (≈ 31 µM) | COc1cccc(CC(=O)Nc2nc(-c3ccc(Br)cc3)cs2)c1 | 192 µM
11 | 41.8 µM | 4.38 | – | – | – | – | O=C(Cc1ccc(Cl)cc1)Nc1nc(-c2ccccc2)cs1 | 357 µM
12 | 29.3 µM | 4.53 | – | – | – | – | O=C(Cc1ccc(F)cc1)Nc1nc(-c2ccc(Br)cc2)cs1 | 264 µM
13 | – | – | > 100 µg/mL | > 100 µg/mL | 50 µg/mL (≈ 148 µM) | 50 µg/mL (≈ 148 µM) | CCOc1cccc(CC(=O)Nc2nc(-c3ccccc3)cs2)c1 | –
14 | 38.4 µM | 4.42 | – | – | – | – | O=C(Cc1ccc(F)cc1)Nc1nc(-c2ccccc2)cs1 | 318 µM
15 | 9.3 µM | 5.27 | – | – | 12.5 µg/mL (≈ 30.7 µM) | 6.25 µg/mL (≈ 15.3 µM) | O=C(Cc1cccc(Cl)c1)Nc1nc(-c2ccc(Br)cc2)cs1 | 194 µM
16 | 12.3 µM | 4.91 | – | – | – | – | O=C(Cc1cccc(Cl)c1)Nc1nc(-c2ccccc2)cs1 | 264 µM
